Data on one compound can be found in ChEMBL document CHEMBL1154352, “Toll-like receptor 7 selective synthetic oligoribonucleotide agonists: synthesis and structure-activity relationship studies” (J Med Chem, 2009).

Data set [1] relates to PBMC. The data set is described as follows: Immunomodulatory activity in human PBMC assessed as induction of MIP1beta at 50 ug/ml after 24 hrs. It is filed as functional, cell-based. In short, it runs like this:
(§1)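 Human PBMCs plated at 5 × 10^6 cells/mL; compounds dissolved in PBS added at various concentrations, 37 °C for 24 h. Supernatant cytokines/chemokines quantified with human Luminex multiplex kit.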

The species entered for data set [2] is Homo sapiens. The data set is described as follows: Immunostimulatory activity in human pDC assessed as induction of IFNalpha at 100 ug/ml after 24 hrs. It is filed as functional. The method in brief:
(§2)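 Human pDCs plated at 1 × 10^6 cells/mL; compounds in PBS added, 37 °C for 24 h; supernatant cytokines/chemokines by human Luminex multiplex kit.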

Data set [3] deals with PBMC. The data set is described as follows: Immunomodulatory activity in human PBMC assessed as induction of IL1-beta at 50 ug/ml after 24 hrs. Type of data set: functional, cell-based. The method in brief:
as §1

The species entered for data set [4] is Homo sapiens. Briefly: Immunostimulatory activity in human pDC assessed as induction of IP10 at 100 ug/ml after 24 hrs. Type of data set: functional. The method in brief:
as §2

For the next data set, the system named is Mus musculus. Briefly: Immunomodulatory activity in C57BL/6 mouse assessed as induction of IL12 release at 25 mg/kg, sc after 2 hrs by ELISA. Type of data set: functional, organism-based. The arrangement: dose 25 mg/kg. In short, it runs like this:
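Female C57BL/6 wild-type mice, 5–8 weeks old, n=3; compounds given subcutaneously at 10 or 25 mg/kg. Retro-orbital blood at 2 h; serum cytokines by mouse Luminex multiplex or IL-12 ELISA.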
On the technique in general: ELISA stands for enzyme-linked immunosorbent assay.

Data set [5] has as its system PBMC. The data set is described as follows: Immunomodulatory activity in human PBMC assessed as induction of IP10 at 50 ug/ml after 24 hrs. It is filed as functional, cell-based. In short, it runs like this: as §1
For data set [6], the species on record is Homo sapiens. The data set is described as follows: Immunostimulatory activity in human mDC assessed as induction of IL12 at 100 ug/ml after 24 hrs. Type of data set: functional. The method in brief: (§3)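 Human mDCs isolated from PBMCs by CD19+ B-cell depletion then BDCA1 positive selection; plated at 1 × 10^6 cells/mL, compounds in PBS, 37 °C for 24 h; supernatant cytokines by human Luminex multiplex. Representative of four independent experiments.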

For data set [7], the species on record is Homo sapiens. The data set is described as follows: Immunostimulatory activity in human mDC assessed as induction of IL6 at 100 ug/ml after 24 hrs. Type of data set: functional. The method in brief:
as §3

Data set [8] has as its target T1, Toll-like receptor 7 (Homo sapiens) (UniProt Q9NYK1).
T1 sequence (whole entry): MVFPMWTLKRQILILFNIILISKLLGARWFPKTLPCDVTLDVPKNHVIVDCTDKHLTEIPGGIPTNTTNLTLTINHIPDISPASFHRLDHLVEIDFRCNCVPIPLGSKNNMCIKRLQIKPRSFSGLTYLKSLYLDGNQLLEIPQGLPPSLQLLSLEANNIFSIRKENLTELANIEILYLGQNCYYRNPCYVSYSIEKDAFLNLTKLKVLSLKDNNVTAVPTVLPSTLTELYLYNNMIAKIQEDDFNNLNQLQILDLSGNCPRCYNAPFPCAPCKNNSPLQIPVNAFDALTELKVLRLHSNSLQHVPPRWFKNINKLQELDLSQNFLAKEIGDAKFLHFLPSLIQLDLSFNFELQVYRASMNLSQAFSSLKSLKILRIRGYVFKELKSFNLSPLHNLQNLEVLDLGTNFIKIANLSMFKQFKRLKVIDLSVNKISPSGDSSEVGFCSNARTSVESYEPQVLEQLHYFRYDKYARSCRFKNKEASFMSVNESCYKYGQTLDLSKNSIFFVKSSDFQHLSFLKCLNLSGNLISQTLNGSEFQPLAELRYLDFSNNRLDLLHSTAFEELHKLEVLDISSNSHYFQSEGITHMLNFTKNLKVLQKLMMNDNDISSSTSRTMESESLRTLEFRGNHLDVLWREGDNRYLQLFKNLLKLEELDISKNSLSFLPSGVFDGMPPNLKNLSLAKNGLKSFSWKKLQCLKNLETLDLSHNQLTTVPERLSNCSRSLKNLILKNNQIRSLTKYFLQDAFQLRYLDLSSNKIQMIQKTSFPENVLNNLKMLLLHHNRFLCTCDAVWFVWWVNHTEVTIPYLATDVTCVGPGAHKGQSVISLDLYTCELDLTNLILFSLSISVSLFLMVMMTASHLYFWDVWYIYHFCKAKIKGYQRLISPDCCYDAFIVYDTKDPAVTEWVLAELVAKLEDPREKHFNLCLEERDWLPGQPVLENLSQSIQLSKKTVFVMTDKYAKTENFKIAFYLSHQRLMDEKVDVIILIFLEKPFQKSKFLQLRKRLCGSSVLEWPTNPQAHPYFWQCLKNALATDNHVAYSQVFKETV
Briefly: Activation of human TLR7 expressed in HEK293XL assessed as fold induction of NF-kappaB activity at 50 ug/ml after 18 hrs by reporter gene assay relative to control. The method in brief: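 HEK293 cells stably expressing human TLR7 or TLR8, transiently transfected with SEAP reporter plasmid; medium replaced, SIMRA compounds added, 18 h incubation. Supernatant SEAP measured by QuantiBlue; expressed as fold increase in NF-κB activity over PBS control. Tabulated data at 50 μg/mL, representative of three independent experiments.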
On the technique in general: A reporter such as luciferase makes a cellular process visible.

For data set [9], the species on record is Homo sapiens. Briefly: Ratio of human TLR7 activity to human TLR8 activity. In short, it runs like this: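 TLR7/TLR8 ratio computed from fold NF-κB (SEAP reporter) activation in HEK293 cells stably expressing human TLR7 versus TLR8, compounds at 50 μg/mL, 18 h exposure; representative of three independent experiments.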
Data set [10] relates to PBMC. The data set is described as follows: Immunomodulatory activity in human PBMC assessed as induction of MCP1 at 50 ug/ml after 24 hrs. It is filed as functional, cell-based. In short, it runs like this: as §1
For data set [11], the species on record is Homo sapiens. Briefly: Immunostimulatory activity in human mDC assessed as induction of IFNalpha at 100 ug/ml after 24 hrs. Type of data set: functional. The method in brief: as §3
For data set [12], the species on record is Homo sapiens. Briefly: Immunostimulatory activity in human mDC assessed as induction of IP10 at 100 ug/ml after 24 hrs. Type of data set: functional. In short, it runs like this:
as §3

For data set [13], the species on record is Homo sapiens. Briefly: Immunostimulatory activity in human pDC assessed as induction of IL6 at 100 ug/ml after 24 hrs. It is filed as functional. In short, it runs like this: as §2
Data set [14] can be described thus: Metabolic stability in human serum assessed as full length product remaining after 10 mins by HPLC. It is filed as ADME, cell-free. To be noted: read-out: Stability. In short, it runs like this:
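About 0.5 A260 units compound in 1% human serum in PBS, 37 °C; aliquot taken at 10 min, analysed by anion-exchange HPLC for percent intact full-length product.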

For data set [15], the species on record is Homo sapiens. Briefly: Immunostimulatory activity in human mDC assessed as induction of TNFalpha at 100 ug/ml after 24 hrs. Type of data set: functional. In short, it runs like this: as §3
Data set [16] has as its system PBMC. The data set is described as follows: Immunomodulatory activity in human PBMC assessed as induction of IL6 at 50 ug/ml after 24 hrs. Type of data set: functional, cell-based. In short, it runs like this: as §1
Data set [17] deals with PBMC. Briefly: Immunomodulatory activity in human PBMC assessed as induction of IL12 at 50 ug/ml after 24 hrs. Type of data set: functional, cell-based. In short, it runs like this: as §1
Data set [18] relates to PBMC. The data set is described as follows: Immunomodulatory activity in human PBMC assessed as induction of TNFalpha at 50 ug/ml after 24 hrs. Type of data set: functional, cell-based. The method in brief:
as §1

Data set [19] concerns PBMC. The data set is described as follows: Immunomodulatory activity in human PBMC assessed as induction of MIP1alpha at 50 ug/ml after 24 hrs. It is filed as functional, cell-based. The method in brief:
as §1

Data set [20] relates to PBMC. Briefly: Immunomodulatory activity in human PBMC assessed as induction of IFNalpha at 50 ug/ml after 24 hrs. Type of data set: functional, cell-based. The method in brief:
as §1

Data set [21] deals with Toll-like receptor 3 (Homo sapiens) (UniProt O15455). The data set is described as follows: Activation of human TLR3 expressed in HEK293 assessed as induction of NF-kappaB activity reporter gene assay. It is filed as cell-based.
Sequence of Toll-like receptor 3 (Homo sapiens) (O15455 whole entry): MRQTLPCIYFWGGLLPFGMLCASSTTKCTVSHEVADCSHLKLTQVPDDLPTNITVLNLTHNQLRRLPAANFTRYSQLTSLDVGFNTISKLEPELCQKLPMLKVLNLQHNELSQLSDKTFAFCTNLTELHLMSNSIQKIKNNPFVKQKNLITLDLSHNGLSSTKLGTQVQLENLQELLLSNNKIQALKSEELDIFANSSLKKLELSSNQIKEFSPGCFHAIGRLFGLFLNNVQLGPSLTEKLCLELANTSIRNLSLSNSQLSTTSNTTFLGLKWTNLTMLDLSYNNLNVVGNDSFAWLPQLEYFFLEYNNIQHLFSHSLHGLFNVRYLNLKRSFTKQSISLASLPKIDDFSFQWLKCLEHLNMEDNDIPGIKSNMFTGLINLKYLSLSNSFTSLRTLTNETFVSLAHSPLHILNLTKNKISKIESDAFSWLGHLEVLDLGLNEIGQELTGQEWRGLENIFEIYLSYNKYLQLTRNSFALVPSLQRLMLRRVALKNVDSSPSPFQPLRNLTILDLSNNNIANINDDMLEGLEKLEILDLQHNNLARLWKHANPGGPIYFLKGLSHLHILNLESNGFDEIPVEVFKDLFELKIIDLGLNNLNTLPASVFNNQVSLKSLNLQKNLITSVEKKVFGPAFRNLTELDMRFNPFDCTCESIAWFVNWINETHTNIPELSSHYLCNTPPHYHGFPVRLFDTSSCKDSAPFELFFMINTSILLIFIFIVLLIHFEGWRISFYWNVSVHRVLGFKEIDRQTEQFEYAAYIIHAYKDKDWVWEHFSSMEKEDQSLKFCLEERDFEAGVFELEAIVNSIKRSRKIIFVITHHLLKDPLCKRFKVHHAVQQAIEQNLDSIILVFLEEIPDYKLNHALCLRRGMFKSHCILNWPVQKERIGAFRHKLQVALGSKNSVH

Activity calls are given as the source filed them. No cut-off for these calls is given here.

On to `Nc1ccn([C@@H]2O[C@H](COP(=O)(S)O[C@H]3[C@@H](O)[C@H](n4cnc5c(N)ncnc54)O[C@@H]3CO)[C@@H](OP(=O)(S)OC[C@H]3O[C@@H](n4ccc(=O)[nH]c4=O)[C@H](O)[C@@H]3OP(=O)(S)OC[C@H]3O[C@@H](n4ccc(=O)[nH]c4=O)[C@H](O)[C@@H]3OP(=O)(S)OC[C@H]3O[C@@H](n4ccc5c(=O)[nH]c(N)nc54)[C@H](O)[C@@H]3OP(=O)(S)OC[C@H]3O[C@@H](n4cnc5c(N)ncnc54)[C@H](O)[C@@H]3OP(=O)(S)OC[C@H]3O[C@@H](n4cnc5c(N)ncnc54)[C@H](O)[C@@H]3OP(=O)(S)OC[C@H]3O[C@@H](n4ccc5c(=O)[nH]c(N)nc54)[C@H](O)[C@@H]3OP(=O)(S)OC[C@H]3O[C@@H](n4ccc(N)nc4=O)[C@H](O)[C@@H]3OP(=O)(S)OC[C@H]3O[C@@H](n4ccc(=O)[nH]c4=O)[C@H](O)[C@@H]3OP(=O)(S)OC[C@H]3O[C@@H](n4ccc(=O)[nH]c4=O)[C@H](O)[C@@H]3OP(=O)(S)OCC(O)COP(=O)(S)O[C@H]3[C@@H](O)[C@H](n4ccc(=O)[nH]c4=O)O[C@@H]3COP(=O)(S)O[C@H]3[C@@H](O)[C@H](n4ccc(=O)[nH]c4=O)O[C@@H]3COP(=O)(S)O[C@H]3[C@@H](O)[C@H](n4ccc(N)nc4=O)O[C@@H]3COP(=O)(S)O[C@H]3[C@@H](O)[C@H](n4ccc5c(=O)[nH]c(N)nc54)O[C@@H]3COP(=O)(S)O[C@H]3[C@@H](O)[C@H](n4cnc5c(N)ncnc54)O[C@@H]3COP(=O)(S)O[C@H]3[C@@H](O)[C@H](n4cnc5c(N)ncnc54)O[C@@H]3COP(=O)(S)O[C@H]3[C@@H](O)[C@H](n4ccc5c(=O)[nH]c(N)nc54)O[C@@H]3COP(=O)(S)O[C@H]3[C@@H](O)[C@H](n4ccc(=O)[nH]c4=O)O[C@@H]3COP(=O)(S)O[C@H]3[C@@H](O)[C@H](n4ccc(=O)[nH]c4=O)O[C@@H]3COP(=O)(S)O[C@H]3[C@@H](O)[C@H](n4ccc(N)nc4=O)O[C@@H]3COP(=O)(S)O[C@H]3[C@@H](O)[C@H](n4cnc5c(N)ncnc54)O[C@@H]3CO)[C@H]2O)c(=O)n1` (some centres not stated), for which the Activity with PBMC [1] came out at 9220 pg/mL; in the data set with PBMC [3], 261 pg/mL; in the data set with PBMC [5], 287 pg/mL; with PBMC [10] it was 52900 pg/mL; with PBMC [16], 2730 pg/mL; in the data set with PBMC [17], 354 pg/mL. Besides, the Activity came out at 76 pg/mL in the data set with PBMC [18], 5630 pg/mL in the data set with PBMC [19] and 230 pg/mL with PBMC [20]. Moreover, the result in the data set listed under Homo sapiens [2], in the data set listed under Homo sapiens [4], with Mus musculus, in the data set filed under Homo sapiens [6], in the data set filed under Homo sapiens [7] and in the data set listed under Homo sapiens [11] was Active. The result in the data set listed under Homo sapiens [12], in the data set filed under Homo sapiens [13] and in the data set listed under Homo sapiens [15] was Active. For the same compound, the fold change (FC) in [8] turned out to be 23.7. Besides, the Ratio in the data set filed under Homo sapiens [9] amounted to 11.9. Also, in data set [14], the remaining at 10 min worked out at 79%. Besides, the outcome in data set [21] was inactive.
